{
  "source": "PubChem BioAssay AID2373",
  "about": "(NMMLSC, 2010)",
  "target": "Cell division control protein 42 homolog (Homo sapiens) (UniProt P60953)",
  "sequence (P60953 whole entry, looked up)": "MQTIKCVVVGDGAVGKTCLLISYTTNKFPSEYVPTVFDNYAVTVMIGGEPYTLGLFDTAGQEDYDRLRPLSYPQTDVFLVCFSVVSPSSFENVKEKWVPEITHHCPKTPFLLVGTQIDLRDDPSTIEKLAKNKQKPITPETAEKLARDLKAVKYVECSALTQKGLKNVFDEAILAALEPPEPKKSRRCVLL",
  "assay": "Cdc42 GTP Bmax and Kd shifts – biochemical, Mg buffer, varying GTP, mechanism study for Ras-family GTPase inhibitor project, late-stage follow-up (AID 2373)",
  "conditions": "GST-Cdc42 beads, BODIPY-GTP binding, flow cytometry",
  "summary_of_the_method": "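Assay system: GST-tagged human Cdc42 bound to glutathione beads; Schedule: 2 min compound preincubation, overnight 4 °C bead loading; Measured by: flow cytometric bead fluorescence, 530 nm; Control set: DMSO vehicle.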",
  "data": [
    {"smiles": "COc1ccc(C2CC(c3ccccc3)=NN2c2ccc(S(N)(=O)=O)cc2)cc1", "note": "(configuration not stated)", "values": [
      {"measurement": "GTP Bmax with compound", "setting": "at 10 µM, stronger effect = lower value", "value": 2320},
      {"measurement": "Kd", "setting": "measured here: GTP affinity with compound", "value": 16.7, "unit": "nM"}
    ]}
  ]
}
